Source: PubChem (Broad Institute)
IDH1 mut inh: blocks human IDH1 R132H reductase activity; O75874; diaphorase/resazurin fluorescence, 60 min; inhibition, % at 10 µM; 0.18% of 70,000 active; in the data active = inhibition above about 34%; inconclusive = no clear call, values can overlap the other calls; inactive = below about 11%
Target sequence (O75874 whole entry R132H): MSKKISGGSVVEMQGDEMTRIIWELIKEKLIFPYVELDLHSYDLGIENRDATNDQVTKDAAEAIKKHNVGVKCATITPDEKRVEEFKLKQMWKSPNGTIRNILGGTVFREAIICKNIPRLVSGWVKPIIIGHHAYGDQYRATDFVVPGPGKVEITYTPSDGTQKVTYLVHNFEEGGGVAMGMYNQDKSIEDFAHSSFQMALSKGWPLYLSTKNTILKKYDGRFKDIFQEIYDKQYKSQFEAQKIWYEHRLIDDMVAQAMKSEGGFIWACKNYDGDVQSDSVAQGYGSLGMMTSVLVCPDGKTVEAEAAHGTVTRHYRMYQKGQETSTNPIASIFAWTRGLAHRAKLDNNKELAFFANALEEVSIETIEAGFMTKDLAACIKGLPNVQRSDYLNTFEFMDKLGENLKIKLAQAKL
T cruzi growth-1: T. cruzi proliferation inhibition; inhibition, % at 8.34 µM; T. cruzi beta-gal in NIH3T3, GalScreen luminescence, 90 h; 5.9% of 77,000 active;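 active = mean inhibition above about 93%, with at least 55% of replicates each passing it, limit read from the data, passing the limit was not always enough; inconclusive = only one of those two conditions holds; inactive = neither condition holds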
Pf Dd2 growth: blocks growth of Plasmodium falciparum Dd2 parasites; 2.3% of 94,000 active; P. falciparum Dd2 growth, SYBR Green, 72 h; stronger effect = lower value; activity change, % at 10 µM; in the data active = activity change below about -80%; inconclusive = no clear call, values can overlap the other calls
GASC1 inh: KDM4C (human) demethylase inhibition; Q9H3R0; inhibition, % at 12.5 µM; 0.15% of 96,000 active; GST-KDM4C 2-372, H3K9me3 peptide, LANCE TR-FRET; AID 720574;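 active = mean replicate inhibition above about 25%, with at least 55% of replicates also reaching it, limit read from the data, passing the limit was not always enough; inconclusive = only one of those two conditions met; inactive = neither condition met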
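Compound: one test concentration per compound; Material: GST-GASC-1 enzyme fragment 2-372; Amount: GASC-1 enzyme at 10 nM final in reaction; Also added: H3K9me3 peptide substrate, Fe(II), 2-oxoglutarate; Technique: LANCE TR-FRET; Times: 30 min demethylation and 1 h detection at room temperature.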
T cruzi growth-2: inhibitors of T. cruzi proliferation | shares compounds with T cruzi growth-1 | T. cruzi beta-gal in NIH3T3, GalScreen luminescence, 90 h | inhibition, % at 8.35 µM | 72% of 5,600 active | AID 651739;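 active = mean replicate inhibition above about 95% and at least 55% of replicates individually reaching it, limit read from the data; inconclusive = only one of the two criteria is met; inactive = neither criterion is met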
T cruzi growth-3: blocks T. cruzi growth in NIH3T3 host cells. inhibition, % at 2.09 µM. shares compounds with T cruzi growth-1. T. cruzi beta-gal in NIH3T3, GalScreen luminescence, 90 h. 21% of 5,600 active;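 active = mean inhibition above about 95%, with at least 55% of replicates also reaching it, limit read from the data; inconclusive = meets just one of the two conditions; inactive = meets neither condition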
NIH3T3 tox: kills mouse NIH/3T3 fibroblasts; shares compounds with T cruzi growth-1; NIH/3T3 viability, CellTiter-Glo ATP luminescence, 90 h; cytotoxicity (signal decrease), % at 8.35 µM; 14% of 5,600 active; AID 651742;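 active = mean signal decrease across replicates above about 35% based on untreated-well scatter, with enough replicates individually passing, limit read from the data; inconclusive = no rule stated though some were filed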
NIH3T3 tox 2: cytotoxicity in mouse NIH/3T3 fibroblasts; 56% of 5,600 active; shares compounds with T cruzi growth-1; NIH/3T3 viability, CellTiter-Glo ATP luminescence, 90 h; inhibition, % at 24.9 µM;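 active = mean loss of cell viability signal at or above a set limit, and enough replicates individually reaching it; inconclusive = meets only the mean limit or only the replicate share; inactive = meets neither condition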
Hits are given with their value; i = inactive; ? = inconclusive; nt = no result shown. A selection: hits, their analogues and other compounds. The true share with any hit is near 5.9%.

SMILES	IDH1 mut inh	T cruzi growth-1	Pf Dd2 growth	GASC1 inh	T cruzi growth-2	T cruzi growth-3	NIH3T3 tox	NIH3T3 tox 2
C[C@@H]1CN([C@@H](C)CO)C(=O)c2cc(NC(=O)Nc3ccc4c(c3)OCO4)ccc2O[C@@H]1CN(C)Cc1ccncc1	i	i	i	i	nt	nt	nt	nt
C[C@@H]1CCCCO[C@@H](CN(C)Cc2ccc(Cl)c(Cl)c2)[C@@H](C)CN([C@@H](C)CO)C(=O)c2cc(NC(=O)Cc3ccccc3)ccc2O1	i	98	i	i	106	i	i	i
O=C([C@@H]1[C@@H](CO)[C@@H]2Cn3c(ccc(-c4ccccc4)c3=O)[C@H]1N2Cc1cccnc1)N1CCOCC1	nt	97.2	nt	i	i	i	i	i
O=S(=O)(c1ccc(F)cc1)N1CCCCN2[C@H](C1)[C@H](c1ccc(C#CC3CCCC3)cc1)[C@@H]2CO	nt	116	i	nt	97	i	i	54
C[C@H]1CCCCO[C@H](CN(C)Cc2ccccc2)[C@@H](C)CN([C@@H](C)CO)C(=O)c2cc(NS(=O)(=O)c3ccc(Cl)cc3)ccc2O1	nt	109	i	i	101	i	i	104
CCCNC(=O)C[C@@H]1C[C@@H]2c3cc(NC(=O)Nc4ccc(F)cc4)ccc3O[C@@H]2[C@H](CO)O1	i	i	i	i	nt	nt	nt	nt
O=S(=O)(Cc1ccccc1)N1CCCCN2[C@H](C1)[C@@H](c1ccc(-c3ccccc3)cc1)[C@@H]2CO	nt	115	i	i	101	i	i	96
COc1ccc(C#Cc2ccc([C@H]3[C@@H](CO)N4C(=O)CN(C(=O)c5ccncc5)C[C@@H]34)cc2)cc1	nt	nt	i	i	nt	nt	nt	nt
COc1cccc(NC(=O)N(C)C[C@H]2Oc3cc(C#Cc4ccc(F)cc4)ccc3S(=O)(=O)N([C@H](C)CO)C[C@@H]2C)c1	nt	94	i	i	102	i	i	i
COc1ccc(C#Cc2ccc3c(c2)O[C@@H](CN(C)C(=O)NC2CCCCC2)[C@H](C)CN([C@@H](C)CO)S3(=O)=O)cc1	i	?	i	i	100.1	98.6	i	i
CC(C)C#Cc1ccc2c(c1)O[C@H](CN(C)Cc1ccccc1)[C@H](C)CN([C@H](C)CO)S2(=O)=O	i	105	i	i	102	i	i	103
N#Cc1cccc(-c2ccc(C3[C@@H]4CN(C(=O)c5ccncc5)C[C@H]3N4)cc2)c1 (some centres not stated)	nt	nt	i	i	nt	nt	nt	nt
C[C@@H]1CCCCO[C@H](CN(C)S(=O)(=O)c2ccc(Cl)cc2)[C@@H](C)CN([C@H](C)CO)C(=O)c2cc(NC(=O)c3ccccc3)ccc2O1	i	i	i	i	nt	nt	nt	nt
COc1ccc(S(=O)(=O)N(C)CC(=O)Nc2ccccc2SC)cc1Cl	i	nt	nt	nt	nt	nt	nt	nt
CCNC(=O)C[C@@H]1CC[C@H]2[C@@H](COc3ccc(NC(=O)c4ccc(C(F)(F)F)cc4)cc3C(=O)N2C)O1	nt	i	i	i	nt	nt	nt	nt
CNS(=O)(=O)c1cc(-c2nnc(Nc3ccc(C(=O)N(C)C)cc3)c3ccccc23)ccc1C	i	nt	nt	nt	nt	nt	nt	nt
C[C@@H]1CN([C@@H](C)CO)C(=O)c2cc(NC(=O)Cc3cn(C)c4ccccc34)ccc2O[C@@H]1CN(C)C	i	nt	i	i	nt	nt	nt	nt
COc1ccccc1-c1ccc2c(c1)O[C@H](CN(C)S(=O)(=O)c1ccc(C)cc1)[C@H](C)CN([C@@H](C)CO)S2(=O)=O	nt	127.7	i	i	104.4	?	?	58.2
Cc1cccc(-c2ccc([C@H]3[C@@H](CO)N4CCCCN(CCC(F)(F)F)C[C@H]34)cc2)c1	nt	105	-85	i	100	102	i	105
C[C@H](CO)N1C[C@H](C)[C@H](CN(C)Cc2ccncc2)Oc2ccc(NC(=O)Nc3ccc4c(c3)OCO4)cc2C1=O	i	117	i	i	i	i	i	34
C[C@@H]1CN([C@H](C)CO)S(=O)(=O)c2ccc(C#Cc3ccc(F)cc3)cc2O[C@@H]1CN(C)C(=O)NC1CCCC1	i	113.7	i	i	?	i	i	104.0
